Laboratory results published in paper PMC10764271 (Saudi Pharmaceutical Journal : SPJ, 2023).
Where two headings read alike, the source gives them in different places.

Legend:
Format in all cases: cell-based, human
MCF-10A = assay: MTT cytotoxicity assay, normal breast cell line MCF-10A; conditions: read-out: IC50 Values MCF-10A, 48 h
Method in brief: (§1)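 Cells grown in DMEM with 10 % FBS and 1 % antibiotics (100 U/ml penicillin), seeded at 1.0 × 10^4 cells/well and left 24 h at 37 °C, 5 % CO2. Medium replaced; test compound at 5, 10, 25 and 50 μM for 48 h. MTT (5 mg/mL solution) added for 4 h; formazan dissolved in DMSO; A570 read. Triplicates. % viability versus untreated cells; IC50 from dose–response analysis.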

MDA-MB-231 = assay: MTT cytotoxicity assay, MDA-MB-231
Method in brief: as §1

MCF-7 = assay: MTT cytotoxicity assay, MCF-7
Method in brief: as §1

[1] = Homo sapiens, MDA-MB-231, 48 h, read-out: IC50 Values MDA-MB-231, MTT, 48 h, ±SD
[2] = Homo sapiens, MCF7, 48 h, read-out: IC50 Values MCF-7, MTT, 48 h, ±SD

For `N.N.[Cl][Pt][Cl]` [Cisplatin, reference compound], the IC50 (MCF-10A; MTT, normal breast cell line, ±SD) was 64.6 ± 0.5 µM, the IC50 (MDA-MB-231; read-out: IC50 Values MDA-MB-231, MTT, 48 h, ±SD) was 27 ± 0.8 µM and the IC50 (MCF-7; read-out: IC50 Values MCF-7, MTT, 48 h, ±SD) was 24.1 ± 0.8 µM.
With `Oc1ccccc1C=Nc1cccnc1NCc1ccccc1` [H2L^1, 2-((2-(benzylamino)pyridin-3-ylimino)methyl)phenol] the IC50 (MCF-10A; Homo sapiens, MCF-10A) was > 100 µM, the IC50 (MDA-MB-231; [1]) was 75 ± 0.2 µM and the IC50 (MCF-7; [2]) was 70.9 ± 0.4 µM.
With `Oc1ccc(Br)cc1C=Nc1cccnc1NCc1ccccc1` [H2L^2, 2-((2-(benzylamino)pyridin-3-ylimino)methyl)-4-bromophenol] the IC50 (MCF-10A; Homo sapiens, MCF-10A) was > 100 µM, the IC50 (MDA-MB-231; [1]) was 81.6 ± 0.6 µM and the IC50 (MCF-7; [2]) was 81.6 ± 0.6 µM.
In the case of `Oc1ccc2ccccc2c1C=Nc1cccnc1NCc1ccccc1` [H2L^3, 1-((2-(benzylamino)pyridin-3-ylimino)methyl)naphthalen-2-ol], the IC50 (MCF-10A; Homo sapiens, MCF-10A) is reported as > 100 µM, the IC50 (MDA-MB-231; [1]) is reported as 87.01 ± 0.3 µM and the IC50 (MCF-7; [2]) is reported as 112.4 ± 0.6 µM.
For `CCN(CC)c1ccc(C=Nc2cccnc2NCc2ccccc2)c(O)c1` [H2L^4, 2-((2-(benzylamino)pyridin-3-ylimino)methyl) −5-(diethylamino)phenol], the IC50 (MCF-10A; Homo sapiens, MCF-10A) was > 100 µM, the IC50 (MDA-MB-231; [1]) was 81.1 ± 0.2 µM and the IC50 (MCF-7; [2]) was 104.6 ± 0.2 µM.
In the case of `Oc1ccc(Br)cc1C=Nc1cccnc1NC1CCCCC1` [H2L^5, 4-bromo-2-((2-(cyclohexylamino)pyridin-3-ylimino)methyl)phenol], the IC50 (MCF-10A; Homo sapiens, MCF-10A) is reported as > 100 µM, the IC50 (MDA-MB-231; [1]) is reported as 82.2 ± 0.6 µM and the IC50 (MCF-7; [2]) is reported as 88.81 ± 0.81 µM.
`CCN(CC)c1ccc(C=Nc2cccnc2NC2CCCCC2)c(O)c1` [H2L^6, 2-((2-(cyclohexylamino)pyridin-3-ylimino)methyl)-5-(diethylamino)phenol] was tested, and the IC50 (MCF-10A; Homo sapiens, MCF-10A) was > 100 µM, the IC50 (MDA-MB-231; [1]) was 96 ± 0.4 µM and the IC50 (MCF-7; [2]) was 99.6 ± 0.41 µM.
With `Cc1ccccc1Nc1ncccc1N=Cc1cc(Br)ccc1O` [H2L^7, 2-((2-(o-toluidino)pyridin-3-ylimino)methyl)-4-bromophenol] the IC50 (MCF-10A; Homo sapiens, MCF-10A) was > 100 µM, the IC50 (MDA-MB-231; [1]) was 85.1 ± 0.4 µM and the IC50 (MCF-7; [2]) was 88.3 ± 0.51 µM.
With `CCN(CC)c1ccc(C=Nc2cccnc2Nc2ccccc2C)c(O)c1` [H2L^8, 2-((2-(o-toluidino)pyridin-3-ylimino)methyl)-5-(diethylamino)phenol] the IC50 (MCF-10A; Homo sapiens, MCF-10A) was > 100 µM, the IC50 (MDA-MB-231; [1]) was 83.6 ± 0.3 µM and the IC50 (MCF-7; [2]) was 88.3 ± 0.3 µM.
With `O=[N+]([O-])c1cccnc1NCc1ccccc1` [compound 1, N-benzyl-3-nitropyridin-2-amine] the IC50 (MCF-10A; Homo sapiens, MCF-10A) was > 100 µM, the IC50 (MDA-MB-231; [1]) was 110 ± 0.4 µM and the IC50 (MCF-7; [2]) was 122 ± 0.8 µM.
With `O=[N+]([O-])c1cccnc1NC1CCCCC1` [compound 2, N-cyclohexyl-3-nitropyridin-2-amine] the IC50 (MCF-10A; Homo sapiens, MCF-10A) was > 100 µM, the IC50 (MDA-MB-231; [1]) was 110.2 ± 0.3 µM and the IC50 (MCF-7; [2]) was 118 ± 0.3 µM.
For `Cc1ccccc1Nc1ncccc1[N+](=O)[O-]` [compound 3, 3-nitro-N-o-tolylpyridin-2-amine], the IC50 (MCF-10A; Homo sapiens, MCF-10A) was > 100 µM, the IC50 (MDA-MB-231; [1]) was 112 ± 0.41 µM and the IC50 (MCF-7; [2]) was 120 ± 0.3 µM.
For `Nc1cccnc1NCc1ccccc1` [compound 4, N^2-benzylpyridine-2,3-diamine], the IC50 (MCF-10A; Homo sapiens, MCF-10A) was > 100 µM, the IC50 (MDA-MB-231; [1]) was 108 ± 0.2 µM and the IC50 (MCF-7; [2]) was 109 ± 0.6 µM.
In the case of `Nc1cccnc1NC1CCCCC1` [compound 5, N^2-cyclohexylpyridine-2,3-diamine], the IC50 (MCF-10A; Homo sapiens, MCF-10A) is reported as > 100 µM, the IC50 (MDA-MB-231; [1]) is reported as 109 ± 0.8 µM and the IC50 (MCF-7; [2]) is reported as 112 ± 0.41 µM.
`Cc1ccccc1Nc1ncccc1N` [compound 6, N^2-o-tolylpyridine-2,3-diamine] was tested, and the IC50 (MCF-10A; Homo sapiens, MCF-10A) was > 100 µM, the IC50 (MDA-MB-231; [1]) was 108 ± 0.2 µM and the IC50 (MCF-7; [2]) was 112 ± 0.2 µM.
